According to ChEMBL document CHEMBL1131002, “2beta-Substituted analogues of 4'-iodococaine: synthesis and dopamine transporter binding potencies” (J Med Chem, 1998):
pIC50: −log10 of the molar value.

Tests used:
[1] = target: Sodium-dependent dopamine transporter (Rattus norvegicus, UniProt P23977); assay: Inhibition of dopamine Transporter Affinity against rat whole brain using [3H]WIN-35428 as radioligand; assay type: tissue-based
[2] = target: T1, Monoamine transporters; Norepininephrine & dopamine (Rattus norvegicus) (UniProt P23977+Q9WTR4); assay: (§1) Selectivity for Norepinephrine and Dopamine Transporters was evaluated; assay type: protein assay
Target sequence in this assay (P23977 whole entry): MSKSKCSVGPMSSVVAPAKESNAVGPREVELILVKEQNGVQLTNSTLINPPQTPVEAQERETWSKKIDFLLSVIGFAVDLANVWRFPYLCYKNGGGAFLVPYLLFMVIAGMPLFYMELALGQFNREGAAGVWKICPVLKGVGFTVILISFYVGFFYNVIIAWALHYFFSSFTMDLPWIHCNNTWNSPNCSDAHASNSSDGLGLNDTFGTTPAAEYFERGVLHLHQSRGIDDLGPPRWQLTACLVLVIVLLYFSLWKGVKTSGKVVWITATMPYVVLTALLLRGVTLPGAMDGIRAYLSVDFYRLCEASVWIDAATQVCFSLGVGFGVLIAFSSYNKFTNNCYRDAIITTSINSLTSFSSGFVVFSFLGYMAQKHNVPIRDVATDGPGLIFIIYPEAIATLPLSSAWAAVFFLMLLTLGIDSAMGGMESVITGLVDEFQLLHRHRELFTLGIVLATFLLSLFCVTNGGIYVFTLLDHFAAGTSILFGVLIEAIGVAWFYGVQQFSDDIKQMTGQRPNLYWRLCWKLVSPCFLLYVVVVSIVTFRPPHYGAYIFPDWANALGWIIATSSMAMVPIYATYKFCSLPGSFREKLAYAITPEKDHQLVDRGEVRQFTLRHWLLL
Target sequence in this assay (Q9WTR4 1-597): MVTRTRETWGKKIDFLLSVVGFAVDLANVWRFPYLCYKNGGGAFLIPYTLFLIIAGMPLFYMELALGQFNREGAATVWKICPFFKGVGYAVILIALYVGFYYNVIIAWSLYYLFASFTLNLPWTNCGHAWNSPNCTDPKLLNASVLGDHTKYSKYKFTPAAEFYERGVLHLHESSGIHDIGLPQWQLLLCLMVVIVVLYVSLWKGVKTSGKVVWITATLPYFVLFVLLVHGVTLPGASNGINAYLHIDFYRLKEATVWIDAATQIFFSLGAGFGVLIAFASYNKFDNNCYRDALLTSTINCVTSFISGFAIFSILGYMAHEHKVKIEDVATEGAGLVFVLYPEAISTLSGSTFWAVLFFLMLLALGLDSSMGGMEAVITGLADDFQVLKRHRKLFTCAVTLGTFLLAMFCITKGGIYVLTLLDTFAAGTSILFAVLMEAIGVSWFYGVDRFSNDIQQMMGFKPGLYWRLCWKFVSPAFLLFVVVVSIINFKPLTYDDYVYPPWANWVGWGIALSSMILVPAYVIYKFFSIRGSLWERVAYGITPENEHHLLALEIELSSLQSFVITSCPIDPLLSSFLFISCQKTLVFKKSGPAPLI

[3] = target: Norepinephrine transporter (Rattus norvegicus, UniProt Q9WTR4); assay: Inhibition of norepinephrine Transporter Affinity against rat whole brain using [3H]nisoxetine radioligand
Norepinephrine transporter, sequence (Q9WTR4 whole entry): as the sequence (Q9WTR4 1-597) above
In short: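 Whole brain minus cerebellum membranes in 50 mM Tris-HCl pH 7.4 with 300 mM NaCl and 5 mM KCl. Displacement of 0.7 nM [3H]nisoxetine. Incubated 40 min at 25 °C, then filtered on BSA-soaked GF/B. 1 μM desipramine defined nonspecific binding.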

[4] = target: T1, Monoamine transporters; Norepininephrine & dopamine (Rattus norvegicus); assay: as §1; assay type: protein assay; remark: listed apart in the source
[5] = target: Sodium-dependent serotonin transporter (Rattus norvegicus, UniProt P31652); assay: Inhibition of serotonin Transporter Affinity against rat whole brain using [3H]paroxetine as radioligand
Sodium-dependent serotonin transporter, sequence (P31652 whole entry): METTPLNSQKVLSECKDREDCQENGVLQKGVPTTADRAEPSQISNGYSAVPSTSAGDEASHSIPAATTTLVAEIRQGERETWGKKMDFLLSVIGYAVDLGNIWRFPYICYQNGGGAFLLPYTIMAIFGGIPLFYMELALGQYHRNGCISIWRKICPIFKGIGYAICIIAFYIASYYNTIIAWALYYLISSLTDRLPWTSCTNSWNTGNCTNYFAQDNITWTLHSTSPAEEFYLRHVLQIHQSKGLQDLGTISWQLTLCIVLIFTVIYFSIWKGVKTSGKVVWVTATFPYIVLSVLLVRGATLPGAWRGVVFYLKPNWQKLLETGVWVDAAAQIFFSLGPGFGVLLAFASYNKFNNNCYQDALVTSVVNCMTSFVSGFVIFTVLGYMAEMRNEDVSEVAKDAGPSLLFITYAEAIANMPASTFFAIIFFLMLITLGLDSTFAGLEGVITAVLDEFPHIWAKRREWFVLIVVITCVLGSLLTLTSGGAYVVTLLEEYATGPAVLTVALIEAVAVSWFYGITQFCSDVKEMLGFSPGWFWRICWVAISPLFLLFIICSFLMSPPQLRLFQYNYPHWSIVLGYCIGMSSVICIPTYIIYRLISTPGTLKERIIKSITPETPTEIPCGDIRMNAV

Sodium-dependent dopamine transporter, sequence (P23977 whole entry): as the sequence (P23977 whole entry) above

Row | SMILES | pIC50 [1] | Selectivity [2] | pIC50 [3] | Selectivity [4] | pIC50 [5]
1 | CC[C@@H]1C2CCC(C[C@@H]1OC(=O)c1ccc(I)cc1)N2C (stereo not given in full) | 5.57 | – | – | – | –
2 | COC(=O)[C@@H]1C2CCC(C[C@@H]1OC(=O)c1ccccc1O)N2C (stereo not given in full) | 7.60 | 5.7 | 7.32 | 1.9 | 6.84
3 | CC(C)OC(=O)[C@@H]1C2CCC(C[C@@H]1OC(=O)c1ccc(I)cc1O)N2C (stereo not given in full) | 6.18 | 6.8 | 4.46 | 52.5 | 5.35
4 | CCOC(=O)[C@@H]1C2CCC(C[C@@H]1OC(=O)c1ccc(I)cc1)N2C (stereo not given in full) | 5.69 | – | – | – | –
5 | CN1C2CCC1[C@@H](c1nc(-c3ccccc3)no1)[C@@H](OC(=O)c1ccc(I)cc1)C2 (stereo not given in full) | 5.46 | – | – | – | –
6 | CN1C2CCC1[C@@H](CO)[C@@H](OC(=O)c1ccc(I)cc1)C2 (stereo not given in full) | 5.21 | – | – | – | –
7 | CN1C2CCC1[C@@H](C(=O)Oc1ccccc1)[C@@H](OC(=O)c1ccc(I)cc1)C2 (stereo not given in full) | 5.69 | – | – | – | –
8 | CNC(=O)[C@@H]1C2CCC(C[C@@H]1OC(=O)c1ccc(I)cc1)N2C (stereo not given in full) | < 4.00 | – | – | – | –
9 | C=C[C@@H]1C2CCC(C[C@@H]1OC(=O)c1ccc(I)cc1)N2C (stereo not given in full) | 5.66 | – | – | – | –
10 | COC(=O)[C@H]1[C@@H](c2ccc(F)cc2)C[C@H]2CC[C@H]1N2C | – | – | 6.59 | – | –
11 | CC(C)OC(=O)[C@@H]1C2CCC(C[C@@H]1OC(=O)c1ccc(I)cc1)N2C (stereo not given in full) | 5.86 | – | – | – | –
12 | COC(=O)[C@@H]1C2CCC(C[C@@H]1OC(=O)c1ccc(I)cc1O)N2C (stereo not given in full) | 6.67 | 0.9 | 5.99 | 4.7 | 6.71
13 | COC(=O)[C@@H]1C2CCC(C[C@@H]1OC(=O)c1ccc(I)cc1)N2C (stereo not given in full) | – | 0.4 | 4.73 | 7.3 | 5.98
14 | CC(=O)OC[C@@H]1C2CCC(C[C@@H]1OC(=O)c1ccc(I)cc1)N2C (stereo not given in full) | 5.52 | – | – | – | –
15 | CN1C2CCC1[C@@H](C(=O)OCc1ccccc1)[C@@H](OC(=O)c1ccc(I)cc1)C2 (stereo not given in full) | 5.34 | – | – | – | –
